TAAR1 agonist: human TAAR1 agonists, primary screen, Fluo-8 calcium fluorescence, CHO RD-HGA16 cells. vehicle wells 0%, saturating PEA agonist 100%. activation, % at 3 µM. 360,000 tested, 0.99% active;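 active = activation above the mean activation of all test compounds in the run plus 3 SD, cut at about 38% in these data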
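System: CHO RD-HGA16 cells carrying human TAAR1 plus Gα16; Incubation: 17-24 h seeding, 75 min 37 °C dye, 30 min RT; Measured by: Fluo-8 fluorescence, 5 s baseline then 140 s kinetic read; Control set: DMSO and PEA EC100; Replication: single well for each compound.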
GPR7 antagonist: GPR7 receptor antagonists, primary screen, cell-based, fluorescence, single concentration; Neuropeptides B/W receptor type 1 (Homo sapiens), P48145; GPR7-expressing cells, fluorescence antagonist assay; inhibition, % at 4.4 µM; 290,000 tested, 1.1% active; AID 1861, 2009; in the data active = inhibition above about 16%, passing the limit was not always enough;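 also: cells stimulated with the agonist NPW; 0% = agonist with vehicle and 100% = vehicle without agonist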
Target sequence (P48145 whole entry, looked up): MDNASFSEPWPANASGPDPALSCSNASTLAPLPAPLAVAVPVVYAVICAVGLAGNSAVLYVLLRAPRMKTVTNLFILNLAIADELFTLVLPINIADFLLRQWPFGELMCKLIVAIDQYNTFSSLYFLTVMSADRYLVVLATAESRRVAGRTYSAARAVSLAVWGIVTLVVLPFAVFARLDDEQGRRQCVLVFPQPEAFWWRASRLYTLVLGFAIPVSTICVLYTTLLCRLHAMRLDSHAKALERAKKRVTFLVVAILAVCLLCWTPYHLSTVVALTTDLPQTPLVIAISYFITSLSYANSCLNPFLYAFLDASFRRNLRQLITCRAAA
TAAR1 antag: human TAAR1 antagonists, primary screen, Fluo-8 calcium fluorescence, CHO RD-HGA16 cells; antagonist; inhibition, % at 3 µM; 360,000 tested, 1.5% active; AID 624466, 2012;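 active = inhibition above a per-plate cutoff, the mean inhibition of test compounds on that plate plus 3 SD, cut at about 49% in these data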;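 also: 0% = DMSO plus EC80 beta-PEA response and 100% = DMSO alone without agonist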
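Test system – hTAAR1-expressing CHO RD-HGA16 cells, Gα16-coupled · Also added – β-PEA at EC80 concentration, post-compound challenge · Compound – 3 µM, single point · Incubation – dye loading 75 min at 37 °C, then 30 min room temperature · Measured by – Fluo-8 intracellular calcium dye fluorescence, real-time kinetic reads · Benchmarks – vehicle and agonist controls · Replicates – singlicate, one well per test compound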
CHO parental Ca: ATP-evoked calcium signal inhibitors, parental CHO, primary screen, counter-screen for OX1R antagonist project, cell-based, fluorescence, Fluo-8 calcium dye; parental CHO-K1, ATP-induced calcium, Fluo-8 fluorescence; inhibition, % at 5.6 µM; 330,000 tested, 0.63% active;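 active = inhibition above that plate's mean sample inhibition plus 3 SD, cut at about 26% in these data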;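 also: 0% = ATP-challenged DMSO wells and 100% = DMSO wells without ATP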
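Assay system: untransfected parental CHO cell line. Also added: ATP agonist challenge. Dosing: one dose, 5.6 µM nominal. Measured by: Fluo-8 fluorescence. Read-out: % inhibition. Benchmarks: ATP wells versus no-ATP DMSO wells. Repeats: no replicates.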
OX1R antag-1: OX1R (HCRTR1) antagonists, primary screen, fluorescence, CHO/OX1R cells, Fluo-8 calcium, orexin A | Orexin/Hypocretin receptor type 1 (Homo sapiens), O43613 | Fluo-8 calcium fluorescence | inhibition, % at 5 µM | 330,000 tested, 0.43% active | AID 434989, 2010;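 active = inhibition above its plate's threshold, mean inhibition of all tested compounds on the plate plus 3 SD, cut at about 37% in these data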;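 also: 0% = orexin A challenge wells and 100% = SB-334867-A antagonist wells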
Target sequence (O43613 whole entry, looked up): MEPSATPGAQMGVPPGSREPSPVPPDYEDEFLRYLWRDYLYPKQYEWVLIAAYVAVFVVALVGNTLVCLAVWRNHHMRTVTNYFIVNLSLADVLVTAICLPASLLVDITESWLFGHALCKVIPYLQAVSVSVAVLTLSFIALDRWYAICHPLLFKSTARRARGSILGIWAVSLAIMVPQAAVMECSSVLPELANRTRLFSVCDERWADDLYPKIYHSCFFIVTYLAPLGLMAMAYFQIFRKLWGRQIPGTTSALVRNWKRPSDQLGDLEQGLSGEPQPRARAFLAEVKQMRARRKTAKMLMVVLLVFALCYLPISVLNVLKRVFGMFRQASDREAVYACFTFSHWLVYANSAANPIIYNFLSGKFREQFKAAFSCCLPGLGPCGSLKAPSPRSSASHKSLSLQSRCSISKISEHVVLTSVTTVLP
OX1R antag-2: antagonists of human orexin 1 receptor (OX1R). Orexin/Hypocretin receptor type 1 (Homo sapiens), O43613. OX1R-expressing cells, FRET antagonist read-out. 330,000 tested, 1.8% active. AID 485270, 2010. inhibition, % at 6.6 µM; in the data active = inhibition mostly above about 38%, no sharp cut-off; inactive = mostly below about 40%;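 also: 0% = agonist challenge alone and 100% = reference antagonist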
OX1R Fluo8 conf: OX1R (HCRTR1) antagonists, confirmation, fluorescence, CHO/OX1R cells, Fluo-8 calcium, orexin A; shares compounds with OX1R antag-1; orexin A calcium Fluo-8 fluorescence; inhibition, % at 5 µM; 1,100 tested, 38% active; AID 492963, 2010; in the data active = inhibition above about 29%;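 also: 0% = agonist challenge alone and 100% = reference antagonist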
CHO Ca triplic: ATP-evoked calcium inhibition in parental CHO, counter-screen for OX1R antagonist project, cell-based, fluorescence, CHO-K1, triplicate | shares compounds with OX1R antag-1 | ATP-induced calcium, Fluo-8 fluorescence | inhibition, % at 5.6 µM | 1,100 tested, 9.3% active | AID 492965, 2010;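 active = inhibition above a per-plate limit, the mean inhibition of that plate's test compounds plus 3 SD, cut at about 25% in these data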;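 also: 0% = ATP challenge with DMSO and 100% = DMSO without ATP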
Numbers without * were called inactive; . = no result shown. Only some compounds are listed: those with a hit (about 4.6% of all), similar ones and a draw of the others.

SMILES	TAAR1 agonist	GPR7 antagonist	TAAR1 antag	CHO parental Ca	OX1R antag-1	OX1R antag-2	OX1R Fluo8 conf	CHO Ca triplic
Cn1cc(-c2ccc3c(c2)OCO3)c2ccccc21	2.2	.	-14.3	.	.	.	.	.
Fc1cccc2sc(Nc3nc4ccccc4s3)nc12	-0.4	-6.5	4.7	-1.8	36.2*	27.9	51.2*	13.6
Cc1ccc(C)c(CNc2ccc(S(=O)(=O)N3CCCCC3)cc2)c1	7.8	.	12.5	7.5	44.1*	2.7	-6.3	53.1*
CCn1c(N2CCN(S(=O)(=O)c3ccccc3C(F)(F)F)CC2)nc2ccccc21	23.6	-13.9	42.5	-2.3	-11.9	17.2	.	.
CCN(CC)C(=O)C1=C(C)N(Cc2ccc(OC)cc2)C(=O)C(CC(=O)NCCCN(C)C)C1 (centres undefined)	5.3	.	-23.1	.	.	.	.	.
O=S(=O)(NC1CCSc2ccccc21)c1ccc(Cl)nc1 (centres undefined)	-2.0	-7.7	10.7	-6.9	51.7*	18.4	7.0	-12.6
COC(=O)C1=C(C)N(Cc2ccccc2C(F)(F)F)C(=NCc2cccc(C(F)(F)F)c2)NC1c1ccc(F)cc1 (centres undefined)	0.0	.	-15.3	.	.	.	.	.
CC(=O)c1ccc(OCc2cc(C(=O)N(C)CCOc3ccc(C)cc3)no2)cc1	3.3	2.8	8.5	-0.8	26.9	11.2	0.1	-2.5
COc1ccccc1NS(=O)(=O)c1ccc2oc(SCC(C)=O)nc2c1	6.3	-5.7	-3.2	3.0	-9.1	13.8	.	.
Cc1cc(C)c2c(=O)n3c(nc2c1)C(CC(C)C)NC(=O)c1cccnc1-3 (centres undefined)	-1.1	.	-17.2	.	.	.	.	.
CCCNC(=O)c1cc(C2CCCN(C(=O)c3ccccc3)C2)on1 (centres undefined)	1.3	.	-29.3	.	.	.	.	.
CCN1C(=O)C(CC(=O)Nc2ccc(OC)cc2)N(Cc2ccc(OC)c(OC)c2)C1=S (centres undefined)	8.6	-9.3	-28.8	-16.3	-24.0	2.4	.	.
Cc1ccc(S(=O)(=O)N2CCCc3nc(C)c(C)cc32)cc1	-1.3	.	-18.8	.	.	.	.	.
CCCCOCCCNC(=O)C[C@H]1C[C@@]2(C(=O)OC)C(=C[C@H](C(C)(C)C)O[C@@H]2C)N(Cc2ccccc2)C1=O	-2.2	.	-21.5	.	.	.	.	.
C=CCN1C(=O)c2n[nH]c(COC)c2C1c1ccc(Br)cc1 (centres undefined)	0.7	.	-1.7	.	.	.	.	.
Cc1cc(NC(=O)c2c(F)cccc2F)n(-c2nc3ccccc3[nH]2)n1	4.5	-19.2	22.8	-20.6	-33.0	2.8	.	.
CC(=O)c1ccc(Nc2nc(C(N)COCc3ccccc3)cs2)cc1 (centres undefined)	4.9	.	12.6	.	.	.	.	.
C[C@H](CO)N1C[C@H](C)[C@@H](CN(C)Cc2ccc(Cl)c(Cl)c2)Oc2c(NC(=O)Cc3ccccc3)cccc2C1=O	27.2	.	71.1*	22.0	56.5*	16.2	3.6	-5.8
CC(C)C[C@@H]1Cc2[nH][nH]c(=O)c2[C@H](C)O1	0.6	.	3.6	.	.	.	.	.
COc1ccccc1N1CN(S(=O)(=O)c2ccc(C)cc2)c2nc3ccccc3nc21	3.4	.	-18.2	-16.3	-2.2	8.5	.	.
Cc1ccc(NS(=O)(=O)c2ccc(OCC(=O)NCc3ccccn3)cc2)cc1	5.3	0.7	8.2	-3.0	6.4	15.4	.	.
N#Cc1ccc(Nc2nc(NCc3ccccc3)nc3ccsc23)cc1	3.1	.	28.2	.	.	.	.	.
Cc1cc(C)c(OCC(=O)N(Cc2ccccc2)C2CCS(=O)(=O)C2)c(C)c1 (centres undefined)	0.8	1.5	-2.3	-21.0	-17.4	6.8	.	.
NS(=O)(=O)c1cccc(NC(=O)Nc2ccc(Cl)cc2)c1	26.8	-6.5	14.0	27.3	29.9	31.7	22.8	19.8
CC1(c2ccc([N+](=O)[O-])cc2)NC(=O)N(CC(=O)Nc2ccc(N3CCCCC3)cc2)C1=O (centres undefined)	42.9*	.	40.4	17.6	20.6	6.1	47.9*	19.7
SMILES	TAAR1 agonist	GPR7 antagonist	TAAR1 antag	CHO parental Ca	OX1R antag-1	OX1R antag-2	OX1R Fluo8 conf	CHO Ca triplic
CC12CCC3c4ccc(O)cc4CCC3C1CCC2=O (centres undefined)	5.2	.	19.9	-9.5	-13.8	28.3	.	.
CCc1nccn1S(=O)(=O)c1ccc2ccc(C)cc2c1	6.8	-6.8	-10.9	-11.5	56.0*	16.1	3.6	3.0
Nc1nc2c(ncn2[C@@H]2O[C@H](C(=O)N[C@H](Cc3ccccc3)C(=O)O)[C@@H](O)[C@H]2O)c(=O)[nH]1	0.0	.	-2.6	.	.	.	.	.
Cc1csc2c(N3CCN(C(=S)Nc4ccc(C(F)(F)F)cc4)CC3)ncnc12	46.8*	-1.4	38.1	9.8	37.1	25.3	22.5	64.3*
O=S(=O)(c1ccc2c(c1)OCCO2)N1CCN(Cc2ccccc2)CC1	7.2	4.2	13.2	-1.7	28.4	14.5	-4.2	-3.8
Cc1ccc(NS(=O)(=O)c2ccc(NC(=O)c3ccccc3C(=O)O)cc2)c(C)c1	3.3	.	-23.7	-6.4	-4.2	17.9	.	.
Cc1cc2nc(-c3cccnc3SCC(=O)NCc3ccco3)[nH]c2cc1C	2.5	7.2	-0.7	-13.9	26.2	13.5	-3.0	-3.2
CCN1C/C(=C/c2ccc(N3CCOCC3)cc2)C(=O)/C(=C/c2ccc(N3CCOCC3)cc2)C1	25.2	-16.2	40.2	34.1	46.0	30.6	33.8*	33.7*
CC(=O)NCCc1ccc(C(=O)COC(=O)c2cccs2)cc1	1.0	.	-19.1	.	.	.	.	.
Cc1cc(OCC(=O)N(C)C2CCCCC2)cc(C)c1Cl	18.2	-1.4	-28.7	8.7	25.6	37.4	14.4	-5.0
Cc1ccc2c(=O)n3c(nc2c1)C(Cc1ccc(O)cc1)NC(=O)c1cc2ccccc2cc1-3 (centres undefined)	2.1	.	35.2	.	.	.	.	.
COc1ccc2c(n1)Sc1nc3ccccc3nc1N2	21.6	16.6	17.2	24.3	34.9	29.5	47.3*	37.3*
COc1cccc(C(=O)/C=C/Nc2ccc(S(=O)(=O)Nc3cccc(C(C)=O)c3)cc2)c1	11.5	14.8	55.7*	16.5	32.1	49.9	24.9	14.5
COC(=O)c1cc2c(c3c4cc(F)ccc4n(S(=O)(=O)c4ccc(OC)cc4)c13)C(=O)N(Cc1ccccc1OC)C2	2.4	.	2.5	.	.	.	.	.
COc1cc2c(cc1OC)CN(C(=O)Cn1ccccc1=O)CC2	.	0.0	.	-3.2	50.7*	7.7	0.6	-1.4

Screens from PubChem.
